Results from different studies.
Route: oral

CC1(C)CCN(c2c(C#N)c(=O)[nH]c3cccnc23)CC1  bioavailability (male Wistar rat; plasma): 61%
O=C(Nc1cc(F)c(F)c(F)c1)c1ccc(F)c(S(=O)(=O)NCc2cccc(B(O)O)c2)c1  bioavailability (male Sprague-Dawley rat; plasma; 20 mg/kg): 2.85%
CN1CCC(COc2cnc(-c3cccc(Cn4nc(-c5cccc(C#N)c5)ccc4=O)c3)nc2)CC1  bioavailability (male Sprague-Dawley rat; plasma; 20 mg/kg): 56%
Cn1cc(-c2cc(N3CCCS3(=O)=O)ccc2Oc2ccc(F)cc2F)c2c(F)c[nH]c2c1=O  bioavailability (Sprague-Dawley rat; plasma; 3 mg/kg): 20 to 30%
Cc1cn(-c2cc(NC(=O)c3cccc(-c4ccc5nc(NC(=O)C6CC6)sc5n4)c3)cc(C(F)(F)F)c2)cn1  bioavailability (rat; serum; 2 mg/kg): 4.7%
N#Cc1ccc(Nc2nc(N)cc(Oc3c(F)cc(-c4ccc(C#N)cc4)cc3F)n2)cc1  bioavailability (Sprague-Dawley rat; plasma; 5 mg/kg): 6.51%
Cl.Clc1ccc2c(c1)nc(N1CCNCC1)n2Cc1ccccc1  bioavailability (rat; plasma; 5 mg/kg): 42%
COCCOc1cc(CC2CCN(CCc3ccc4c(c3)C(=O)CCO4)CC2)ccc1Br.O=S(=O)(O)c1ccccc1  bioavailability (male rat; plasma; 10 mg/kg): 7.3%
COc1ccc2c(=O)oc3c(OC)cc(CC(O)CN(C)C)c4c(=O)oc1c2c34 (centres unmarked)  bioavailability (rat; plasma): ~37%
COc1nc2[nH]c(C(F)(F)F)nc2nc1Nc1ccc(OC(F)(F)F)cc1F  bioavailability (Sprague-Dawley rat; serum; 5 mg/kg): 100%
N#Cc1ccc(-c2ccc(C[C@@H](C#N)NC(=O)[C@@H]3CCCCN3)cc2)cc1  bioavailability (Sprague-Dawley rat; plasma; 3 mg/kg): 80%
CNC(=O)c1cccc(-c2ccc(O[C@H]3O[C@H](CO)[C@@H](O)[C@H](O)[C@@H]3O)c(C)c2)c1  bioavailability (male Sprague-Dawley rat; plasma; 10 mg/kg; single dose): 1.34%
N#C[C@]1(CO)O[C@@H](n2cnc3c(=O)[nH]c(N)nc32)C[C@@H]1O  bioavailability (male Sprague-Dawley rat; plasma; 1 mg/kg): ~70%
Oc1c(-n2ccnc2)cnn1-c1cc(N2CCCCC2)ncn1  bioavailability (rat; plasma; 30 mg/kg): 39%
C#Cc1cnc2nc(O)n(C(CC)CC)c2n1  bioavailability (Sprague-Dawley rat; plasma; 1 mg/kg): > 90%
Oc1c(-n2ccnn2)cnn1-c1cc(N2CCOCC2)ncn1  bioavailability (rat; plasma; 30 mg/kg): 34%
CCOC(=O)[C@@]12C[C@@H]1[C@@H](n1ccc3c(NC)nc(C#Cc4ccc(Cl)s4)nc31)[C@H](O)[C@@H]2O  bioavailability (male Sprague-Dawley rat; plasma; 5 mg/kg): 92%
